MrgX1 allo act: positive allosteric modulators of MrgX1, primary screen, HEK293 cells, Fluo-4 calcium flux; Mas-related G-protein coupled receptor member X1 (Homo sapiens), Q96LB2; FDSS; hits give high values; B-score at 10 µM; 310,000 tested, 0.63% active; AID 588675, 2011;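 active means plate-corrected calcium response at least 3 library SD above typical, normal starting fluorescence, not activating the receptor alone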;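 further: compound read alongside a low EC10 to EC30 dose of BAM8-22 agonist; peak minus trough fluorescence over baseline measured at the second addition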
Target sequence (Q96LB2 whole entry, looked up): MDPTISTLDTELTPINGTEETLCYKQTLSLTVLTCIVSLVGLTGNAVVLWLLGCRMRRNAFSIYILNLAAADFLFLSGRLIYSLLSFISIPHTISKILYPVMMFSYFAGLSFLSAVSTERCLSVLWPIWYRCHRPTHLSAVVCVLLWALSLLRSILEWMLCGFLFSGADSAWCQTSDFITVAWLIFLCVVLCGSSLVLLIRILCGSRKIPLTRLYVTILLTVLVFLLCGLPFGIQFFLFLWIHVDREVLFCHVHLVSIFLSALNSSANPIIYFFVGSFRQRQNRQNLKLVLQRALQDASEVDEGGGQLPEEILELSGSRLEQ
MrgX1 antag: antagonists of human MrgX1 receptor, primary screen, HEK293 cells, Fluo-4 calcium flux; BAM8-22 antagonism; hits give low values; B-score at 10 µM; Mas-related G-protein coupled receptor member X1 (Homo sapiens), Q96LB2; 310,000 tested, 1.3% active;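 active means calcium-response B-score plate-corrected more than 3 library SD below zero, starting fluorescence within 5 deviations, no agonist response on first addition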;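 further: peak minus trough fluorescence over baseline after final BAM8-22 challenge near maximal dose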
MrgX1 agonist: agonists of human MrgX1 receptor, primary screen, HEK293 cells, Fluo-4 calcium flux; Mas-related G-protein coupled receptor member X1 (Homo sapiens), Q96LB2; 310,000 tested, 0.44% active; B-score at 10 µM; Fluo-4 calcium fluorescence, agonist mode; hits give high values;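 active means calcium response B-score plate-corrected fluorescence ratio at least 3 library SD, with starting fluorescence B-score inside 5 SD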
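Test system: HEK293 cells stably expressing human MrgX1 receptor; amount: 15,000 cells per well; doses: compound delivered in addition one of three; times: overnight plating before 1 h dye loading; detection: Fluo-4 NW calcium-flux fluorescence, kinetic read; read-out basis: B-scored fluorescence response ratio; controls: positive and negative controls per plate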
RGS4 pot: RGS4 potentiators or activators, primary screen, cell-based, HEK293 M3R inducible RGS4, calcium flux; carbachol calcium flux Fluo4; hits give low values; B-score at 10 µM; 310,000 tested, 0.92% active; AID 463111, 2010;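 active means B-score of the integrated calcium signal more than 4 SD below the library mean, with starting fluorescence not abnormally high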;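 further: negative B-score means reduced calcium response which marks RGS4 activation or potentiation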
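Test system: HEK293 cells with stable M3R and inducible RGS4; also added: carbachol at ECmax as muscarinic agonist stimulus; schedule: dye loading 30 min 37 °C, buffer rest 30 min RT; technique: kinetic calcium fluorescence imaging with Fluo4-AM dye, 2 µM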
RGS4 inh: RGS4 inhibitors, primary screen, cell-based, HEK293 M3R inducible RGS4, calcium flux; 310,000 tested, 0.45% active; AID 463165, 2010; Regulator of G-protein signaling 4 (Homo sapiens), P49798; B-score at 10 µM; Fluo-4 calcium flux; hits give high values; triggered by carbachol at its EC20;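 active means B-score, a plate-corrected calcium signal, over three deviations above library mean, with baseline fluorescence within five deviations of library mean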;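 further: RGS4 expression induced by doxycycline in cells with stable M3 receptor; B-score is computed from the integrated fluorescence ratio over baseline after carbachol; higher B-score means a larger calcium signal and so more RGS4 inhibition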
Target sequence (P49798 whole entry, looked up): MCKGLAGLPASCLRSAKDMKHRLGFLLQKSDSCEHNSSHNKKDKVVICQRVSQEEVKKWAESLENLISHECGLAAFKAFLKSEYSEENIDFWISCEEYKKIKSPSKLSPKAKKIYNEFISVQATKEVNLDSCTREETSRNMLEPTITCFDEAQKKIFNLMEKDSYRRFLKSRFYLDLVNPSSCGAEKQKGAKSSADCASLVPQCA
MrgX1 ag confirm: MrgX1 receptor agonists, duplicate retest, confirmation, HEK293 cells, Fluo-4 calcium flux. shares compounds with MrgX1 agonist. Fluo-4 calcium fluorescence, FDSS. activation, % at 10 µM. 600 tested, 78% active. AID 602412, 2012;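 active means calcium signal rise, corrected for plate position, at least 3 library SD high, with starting brightness within 5 such deviations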
HEK293 Ca flux: nonspecific calcium signal in parental HEK293, confirmation, counter-screen for MrgX1 antagonist project, parental HEK293 cells, Fluo-4 calcium flux; shares compounds with MrgX1 antag; Fluo-4 calcium fluorescence, FDSS; 4,000 tested, 2% active; AID 624111, 2012; fluorescence ratio F(max-min)/F0 at 10 µM;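 active means duplicate-averaged calcium fluorescence ratio at least three times the standard deviation of buffer wells, a nonspecific response in parental cells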
HEK293 Ca counter: calcium response in parental HEK293 cells, primary screen, counter-screen for MrgX1 allosteric activator project, cell-based, Fluo-4 calcium flux, duplicate | shares compounds with MrgX1 antag | Fluo-4 fluorescence ratio; hits give high values | fluorescence ratio F(max-min)/F0 at 10 µM | 4,000 tested, 0.4% active | AID 624114, 2012;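 active means calcium fluorescence ratio, averaged over duplicates, at least 3 SD of the buffer-well ratio, meaning a nonspecific response in receptor-free cells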;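 further: untransfected parental HEK293 lacking MrgX1 used as counterscreen for MrgX1 allosteric activators; fluorescence change taken during the second addition on a kinetic imager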
HEK293 Ca cntr2: calcium response in parental HEK293 cells, primary screen, counter-screen for MrgX1 agonist project, cell-based, Fluo-4 calcium flux, duplicate, agonist mode; 4,000 tested, 8.7% active; AID 624115, 2012; shares compounds with MrgX1 antag; fluorescence ratio F(max-min)/F0 at 10 µM; Fluo-4 calcium fluorescence (FDSS); hits give high values;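 active means calcium fluorescence ratio at least three times the spread of buffer wells, meaning a non-specific response in parental cells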
* marks the source's active call; other numbers are inactive results; i = inactive; nt = no result shown. A selection: hits, their analogues and other compounds. The true share with any hit is near 3.5%.

SMILES	MrgX1 allo act	MrgX1 antag	MrgX1 agonist	RGS4 pot	RGS4 inh	MrgX1 ag confirm	HEK293 Ca flux	HEK293 Ca counter	HEK293 Ca cntr2
O=c1c2cc(Br)ccc2nc(-c2ccc(Cl)cc2)n1O	i	i	143*	i	i	661%*	i	i	129*
O=C(CCc1nc2ccccc2c(=O)[nH]1)N1CCN(c2ccc(F)cc2)CC1	i	i	i	i	i	nt	nt	nt	nt
COc1cc(C(=O)NNC(=S)NC(=O)c2ccccc2C)cc(OC)c1OC	i	i	120*	i	i	362%*	i	i	89*
O=C(CCl)Nc1cccc(S(=O)(=O)N2CCCCCC2)c1	i	i	42*	i	i	165%*	i	i	i
Cc1cc(C)cc(NC(=O)Nc2ccc(N3CCCCC3)cc2)c1	i	i	30*	i	i	i	i	i	i
COc1ccccc1C(=O)COC(=O)CN1C(=O)NC2(CCCC2)C1=O	i	i	i	i	i	nt	nt	nt	nt
C/C(=N\Nc1ncnc2sc(C)c(C)c12)c1ccccn1	i	i	72*	i	i	499%*	0.46*	i	101*
O=C(Cc1ccc(Cl)cc1Cl)OCC(=O)N1CCN(C(=O)c2ccco2)CC1	i	i	29*	i	i	i	i	i	i
O=C(CNc1cccc(C(F)(F)F)c1)N/N=C/c1ccccc1C(=O)O	i	i	i	i	i	nt	nt	nt	nt
CCCCNc1cc(C)nc(NCc2ccccc2)n1	i	i	29*	i	i	241%*	i	i	i
Cc1[nH][nH]c(=O)c1C(c1ccc(-c2ccc(F)cc2)o1)c1c(C)[nH][nH]c1=O	i	i	40*	i	i	216%*	i	i	46*
CN(C)C=Nc1c(Br)cc(Br)c2nonc12	i	i	40*	i	i	162%*	i	i	i
CCOc1c(Cl)cc(C(=O)Nc2ccccc2C(=O)O)cc1Cl	i	i	48*	i	i	78%*	i	i	i
O=C(NCc1nnc(SCC(=O)N2CCCC2)o1)c1c(F)cccc1F	i	i	i	i	i	nt	nt	nt	nt
Cc1ccc(Cl)cc1NS(=O)(=O)N1CCOCC1	i	i	i	i	i	nt	nt	nt	nt
Cc1cc(NCCCO)n2nc(-c3cccs3)cc2n1	i	i	i	i	i	nt	nt	nt	nt
CC(C)c1ccc(/C=C/c2[nH]c(=O)[nH]c(=O)c2[N+](=O)[O-])cc1	i	i	i	i	i	nt	nt	nt	nt
Nn1cnc2c(c1=O)C1(CCCCC1)Cc1ccccc1-2	i	i	i	i	i	nt	nt	nt	nt
O=C(/C=C/c1cccs1)N1CCC2(CC1)Oc1ccc(Cl)cc1C(=O)C21CC(c2ccc(Cl)cc2)=NO1 (centres undefined)	i	i	i	i	i	nt	nt	nt	nt
Cc1cccc(NS(=O)(=O)c2cccc(C(=O)NCC(c3ccco3)N(C)C)c2)c1 (centres undefined)	i	i	i	i	i	nt	nt	nt	nt
N#CC1=C(N)Oc2cc3ccccc3cc2C1c1cccnc1 (centres undefined)	i	i	i	i	i	nt	nt	nt	nt
CCn1c(=O)c([N+](=O)[O-])c(NCC2CCCO2)c2ccccc21 (centres undefined)	i	i	i	i	i	nt	nt	nt	nt
N#Cc1ccc(-c2nc3cc(Cl)ccc3c(=O)n2O)cc1	i	i	i	i	i	nt	nt	nt	nt
COc1ccccc1C(=O)NC(=O)COC(=O)c1cnc(C)cn1	i	i	i	i	i	nt	nt	nt	nt
O=C1C(=O)N(Cc2cccs2)c2ccccc21	i	i	33*	i	i	185%*	i	i	i
SMILES	MrgX1 allo act	MrgX1 antag	MrgX1 agonist	RGS4 pot	RGS4 inh	MrgX1 ag confirm	HEK293 Ca flux	HEK293 Ca counter	HEK293 Ca cntr2
Cc1ccc(C(=O)NNC(=S)NC(=O)c2ccco2)cc1	i	i	135*	i	i	681%*	i	i	123*
O=c1c2cc(Cl)ccc2nc(-c2ccc([N+](=O)[O-])cc2)n1O	i	i	72*	i	i	270%*	i	i	63*
CCC1c2ccc(C)n2CCN1C(=O)Nc1ccccc1C(=O)OC (centres undefined)	i	i	29*	i	i	i	i	i	i
NC(=Nc1ccc(Cl)cc1)c1ccccc1	i	i	90*	i	i	280%*	i	i	55*
Cc1ccc(C(CNS(=O)(=O)c2ccc(F)cc2C)N2CCN(C)CC2)cc1 (centres undefined)	i	i	i	i	i	nt	nt	nt	nt
CC(=O)Oc1c(/C=C(\C#N)C(N)=O)[nH]c2ccccc12	nt	nt	nt	i	i	nt	nt	nt	nt
Cc1cc(C)nc(/N=C(\N)Nc2ccc(-c3ccccc3)cc2)n1	i	i	74*	-7.1*	i	300%*	i	i	i
NS(=O)(=O)c1ccc(NS(=O)(=O)c2ccc3c(c2)OCCO3)cc1	i	i	i	i	i	nt	nt	nt	nt
COCc1cc(N2CCOCC2)nc(-c2ccccc2)n1	i	i	i	i	i	nt	nt	nt	nt
CCOC(=O)C1=C(CSc2nc3c(cc2C#N)CCC3)OC(N)=C(C#N)C1c1ccccc1 (centres undefined)	i	i	i	i	i	nt	nt	nt	nt
Cc1cccc(C(=O)NNC(=S)NC(=O)c2cccs2)c1	i	i	137*	-7.1*	i	647%*	i	i	122*
CCOC(=O)C1=C(C)N(c2ccc(C)cc2)C(=O)/C1=C\c1ccc(O)c(OC)c1	i	i	i	i	i	nt	nt	nt	nt
CSc1nnc(C)c(/C=C/Nc2ccc(Cl)cc2)n1	i	i	45*	i	i	248%*	0.36*	i	74*

High-throughput results (PubChem)
